Screening data from PubChem BioAssay.
The list is not random: actives were taken first. Their share in the collection is about 1.9%.
Neddylation inh: cullin neddylation inhibition. TR-FRET cullin neddylation, biochemical. inhibition, % at 25 µM. 0.58% of 360,000 active. AID 651699; in the data active = inhibition above about 36%
Target sequence (P61081 whole entry, looked up): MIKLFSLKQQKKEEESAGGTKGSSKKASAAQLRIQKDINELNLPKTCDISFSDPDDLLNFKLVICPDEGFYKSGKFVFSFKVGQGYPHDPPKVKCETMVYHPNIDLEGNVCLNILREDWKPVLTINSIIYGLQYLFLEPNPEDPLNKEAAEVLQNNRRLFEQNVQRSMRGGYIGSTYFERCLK
Target sequence (Q13564 whole entry, looked up): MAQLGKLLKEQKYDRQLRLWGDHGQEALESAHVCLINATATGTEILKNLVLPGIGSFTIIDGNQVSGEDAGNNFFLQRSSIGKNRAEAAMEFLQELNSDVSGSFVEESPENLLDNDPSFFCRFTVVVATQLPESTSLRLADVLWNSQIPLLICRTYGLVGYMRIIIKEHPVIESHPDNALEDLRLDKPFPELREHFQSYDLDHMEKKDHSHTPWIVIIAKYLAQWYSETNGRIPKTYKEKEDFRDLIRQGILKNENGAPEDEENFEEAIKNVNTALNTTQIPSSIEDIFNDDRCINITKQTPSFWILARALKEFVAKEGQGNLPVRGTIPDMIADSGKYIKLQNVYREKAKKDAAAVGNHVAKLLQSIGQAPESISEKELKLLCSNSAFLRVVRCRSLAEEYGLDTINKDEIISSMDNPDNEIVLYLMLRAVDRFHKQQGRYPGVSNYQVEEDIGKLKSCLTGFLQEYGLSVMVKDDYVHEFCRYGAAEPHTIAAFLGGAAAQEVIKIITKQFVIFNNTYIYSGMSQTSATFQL
GAA850 FXN act: frataxin GAA850 promoter activation; activation, % at 6 µM; AID 540364; 0.56% of 360,000 active; HEK293 lucGAA850 FXN promoter luciferase reporter, 24 h; percent of 10 µM SAHA response;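 active = activation above the average of all compounds screened plus 3 SD, cutoff fixed separately per campaign, cut at about 7.5% in these data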;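 note: 0% = DMSO wells and 100% = 10 µM SAHA wells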
procasp7 counter: counter-screen for procaspase-3 activators: activators of human procaspase-7. P55210. recombinant procaspase-7, Ac-DEVD-pNA absorbance 405 nm; D23A/D198A/D206A triple mutant, cannot self-cleave; scale: DMSO 0, 5 µM enzyme 100. activation, % at 8.5 µM. AID 463210. 0.093% of 330,000 active;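 active = percent activation above the screen-wide mean plus 3 SD, cut at about 25% in these data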
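System: Procaspase-7 triple mutant (PC-7 D3A); measure: % activation from two-timepoint absorbance difference, scaled to controls; times: 1 h compound preincubation, 2 h substrate cleavage, 25 °C; also added: Ac-DEVD-pNA substrate, 400 µM as added; measured by: Epi-absorbance of released pNA at 405 nm, two timepoints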
Calb FLC: affects C. albicans growth with fluconazole | C. albicans CaCi-2 + fluconazole, Alamar Blue growth, 48 h | growth inhibition, % (concentration not given with the values) | 0.57% of 300,000 active;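 active = growth inhibition above about 58% in most replicates, limit read from the data, passing the limit was not always enough; inconclusive = exactly half the replicates above a set limit; inactive = most replicates below a set limit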;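 note: all wells also contain fluconazole at 8 µg/ml as a sub-toxic cotreatment; 0% = median of DMSO wells and 100% = median of geldanamycin control wells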
HIF act: HIF pathway transcriptional activation | 0.32% of 300,000 active | AID 1910 | activation, % at 7.5 µM (by protocol) | U2OS HRE-luciferase reporter, luminescence; normalized: DMSO 0%, desferrioxamine 100%;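 active = mean activation of at least 10% of the iron chelator positive control signal, with at least half of replicates also reaching 10%; inconclusive = mean and replicate majority disagree about reaching 10%; inactive = mean and most replicates under 10%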
procasp3 activ: procaspase-3 (human) activation | recombinant procaspase-3 D3A, Ac-DEVD-pNA absorbance 405 nm | 0.11% of 330,000 active | P42574 | activation, % at 8.5 µM;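 active = activation above the mean of all tested compounds plus 3 SD, cut at about 21% in these data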;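 note: 0% = DMSO alone and 100% = DMSO wells spiked with extra 5 µM PC-3 D3A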
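Test system: Procaspase-3 D3A mutant, all three cleavage aspartates alanine | Dosing: Single dose, 8.5 µM nominal compound, 0.8% DMSO | Schedule: 1 h preincubation, 2 h reaction | Technique: 405 nm absorbance of p-nitroaniline, reads at 0 and 120 min | Repeats: One well per compound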
* hit, by the source's call; i = inactive; ? = inconclusive; · = no result shown.

SMILES | Neddylation inh | GAA850 FXN act | procasp7 counter | Calb FLC | HIF act | procasp3 activ
CCOC(=O)C1CCN(Cc2ccccc2C(F)(F)F)CC1 | -3 | -1 | 9 | 4 | 0 | -9
O=C(NNC1=C(C(=O)C(F)(F)F)CCC1)c1ccc(Br)cc1 | -1 | 0 | -3 | 92* | 0 | -4
N=c1c(C(=O)NCCN2CCOCC2)cc2c(=O)n3ccccc3nc2n1CCc1ccccc1 | · | 1 | -17 | 1 | 0 | -17
CCOC1=C2[C@H](c3ccc(CC)cc3)N(S(=O)(=O)c3ccc(C)cc3)C[C@H]2n2c(=O)n(-c3ccccc3)c(=O)n2C1 | -4 | · | · | · | · | ·
Cc1cc(=O)[nH]c(N=N/C(=N/Nc2ccccc2C)c2ccccc2)n1 | -3 | -3 | -5 | -15 | 2 | 2
Cc1cccc(-n2c(SCc3cc(=O)n4ccsc4n3)nc3ccccc32)c1 | 1 | 5 | 10 | 114* | 1 | 0
CCOC(=O)C(=Cc1cc(=O)c(OC)co1)C(=O)OCC | 15 | -15 | · | 94* | 1 | ·
O=[N+]([O-])c1ccccc1N(S(=O)(=O)c1ccccc1)S(=O)(=O)c1ccccc1 | -5 | 3 | · | · | · | ·
CC(C)n1c(=O)c2ccccc2n1C(=O)c1ccccc1 | -3 | · | · | · | · | ·
O=c1[nH]c2ccc(NCc3ccc(OCc4ccccc4Cl)cc3)cc2[nH]1 | -3 | 2 | · | 11 | -16 | ·
COc1ccc(CCNC(=O)c2nnn(CC(=O)Nc3c(C)cc(C)cc3C)c2N)cc1OC | 0 | 0 | 1 | 1 | 107* | 11
CC1CCN(C(=O)C2Cc3ccccc3CN2S(=O)(=O)c2ccc(F)cc2)CC1 (stereo not drawn) | 3 | 11* | 9 | 6 | 0 | 6
CCc1ccc(C(=O)NNc2ccc(F)cc2F)cc1 | 1 | 2 | -3 | 93* | 1 | -6
C/C(=N\N1C(=O)CSC1=S)c1ccc(Br)cc1 | -7 | 1 | -29 | 73* | -1 | -25
Cc1cc(C(=O)NNc2ccc(Cl)cc2)no1 | -1 | -1 | 7 | 103* | 0 | 3
CCCCOP(=O)(c1ccc(N(C)C)cc1)C(O)c1ccccc1F (stereo not drawn) | 18 | 1 | -4 | 95* | 0 | 5
O=C1c2cccc3c(O)ccc(c23)C(=O)N1Cc1ccccc1 | i | -2 | -22 | 100* | 0 | -5
CCOc1cc(/C=N/NC(=O)c2cccnc2)ccc1OCC(N)=O | 3 | 0 | 8 | 107* | · | 4
CC1(C(=O)NS(=O)(=O)c2cccs2)CCN1C(=O)C1CCCCC1 (stereo not drawn) | 8 | 1 | · | · | · | ·
O=C(N/N=C/c1ccccc1O)C1CC(=O)N(c2ccc(Cl)cc2)C1 (stereo not drawn) | 51* | -3 | -12 | -1 | 9 | -12
CCOc1cccc(-c2cc(-c3n[nH]c(=S)n3CC)c3ccccc3n2)c1 | -42 | 4 | -16 | 69* | 1 | -21
COc1cc(NC(=O)c2cccnc2)c(Cl)cc1NC(=O)c1ccc(Cl)cc1 | · | 2 | 5 | -3 | 0 | 3
O=C(O)c1ccccc1-c1ccccc1C(=O)Nc1cccc(-c2nc3ccccc3o2)c1 | 21 | 2 | -4 | 89* | 0 | 0
Cc1cc(-n2c(=O)c(C#N)cc3c(=O)n4ccccc4nc32)no1 | · | -4 | -27 | -6 | 0 | -14
Cc1ccc(S(=O)(=O)N(C)C[C@H]2OCCCC[C@H](C)Oc3ccc(NC(=O)Nc4cccc5ccccc45)cc3C(=O)N([C@@H](C)CO)C[C@H]2C)cc1 | 16 | -5 | · | · | · | ·
O=C(NC1CC1)C1CC(=O)N(c2cccc(Cl)c2Cl)C1 (stereo not drawn) | 7 | 0 | 3 | -24 | -1 | -2
COc1ccc(N2C(=O)c3ccccc3NC23CCC(C)CC3)cc1 (stereo not drawn) | 45* | 1 | 4 | 2 | 2 | 1
